# Data from ChEMBL document CHEMBL3352243, “Ligand-based virtual screening identifies a family of selective cannabinoid receptor 2 agonists” (Bioorg Med Chem, 2015).
# How the values were obtained:
# [1] = biological target: T1, Cannabinoid receptor 2 (Homo sapiens, UniProt P34972); assay: Agonist activity at human CB2R expressed in CHO cells assessed as reduction in forskolin-induced cAMP accumulation at 3 uM by beta-galactosidase based complementation immunoassay; format: functional, cell-based; parameters: reference not given here
# In short: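 CHO-K1 cells expressing hCB2R, 15,000 per well, incubated overnight at 37 °C, 5% CO2, then anti-cAMP antibody added. Test agent at single concentration with 20 μM forskolin (0.2% DMSO final), 30 min at 37 °C. Lysis/substrate 1 h, then EA reagent 3 h, both at rt in the dark; luminescence read and expressed as % of forskolin+solvent control wells.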
# Target sequence in this assay (P34972 whole entry): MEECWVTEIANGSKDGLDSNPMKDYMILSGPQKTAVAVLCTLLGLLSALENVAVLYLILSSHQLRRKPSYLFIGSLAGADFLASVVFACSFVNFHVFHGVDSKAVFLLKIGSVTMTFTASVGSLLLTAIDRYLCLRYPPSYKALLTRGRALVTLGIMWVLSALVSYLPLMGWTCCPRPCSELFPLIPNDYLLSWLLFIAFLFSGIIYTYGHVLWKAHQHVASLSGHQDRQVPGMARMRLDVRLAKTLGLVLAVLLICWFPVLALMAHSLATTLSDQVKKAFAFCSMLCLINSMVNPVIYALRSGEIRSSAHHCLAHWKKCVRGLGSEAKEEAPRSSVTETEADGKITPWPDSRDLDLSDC
# [2] = biological target: T1, Cannabinoid receptor 2; assay: Agonist activity at human CB2R expressed in CHO cells assessed as reduction in forskolin-induced cAMP accumulation at 1 uM by beta-galactosidase based complementation immunoassay; parameters: reference not given here
# Target sequence in this assay (P34972 whole entry, looked up): as the sequence (P34972 whole entry) above
# [3] = biological target: T1, Cannabinoid receptor 2; assay: Agonist activity at human CB2R expressed in CHO cells assessed as reduction in forskolin-induced cAMP accumulation by beta-galactosidase based complementation immunoassay; format: functional, cell-based
# In short: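 hCB2R CHO-K1 cells plated overnight at 37 °C, 5% CO2; anti-cAMP antibody added, then compound (final 0.2% DMSO) with 20 μM forskolin for 30 min at 37 °C. Lysis/substrate 1 h, then EA detection reagent 3 h at room temperature; luminescence read and normalised to forskolin+solvent wells (100%). EC50 by 4-parameter nonlinear fit of pooled 3–4 independent experiments.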
# Target sequence in this assay (P34972 whole entry): as above
# [4] = system: Liver; assay: Half life in mouse liver microsomes in presence of NADPH by LC-MS/MS method; format: ADME
# In short: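 Mouse liver microsomes incubated with compound at 37 °C with NADPH. Reactions stopped with methanol containing internal standard, centrifuged, supernatant analysed by LC–MS/MS.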
# [5] = biological target: T1, Cannabinoid receptor 2; assay: Displacement of [3H]WIN-55212-2 from human CB2R expressed in CHO cells; format: cell-based
# In short: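 Membranes from CHO cells expressing hCB2R incubated with test compound and tritiated WIN-55212 (0.8 nM), 2 h, 37 °C. Non-specific binding defined with 5 μM WIN-55212. Scintillation counting of bound ligand; Ki via Cheng–Prusoff with radioligand Kd; duplicate.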
# Target sequence in this assay (P34972 whole entry): as above
# [6] = biological target: T2, Cannabinoid receptor 1 (Homo sapiens, UniProt P21554); assay: Agonist activity at human CB1R expressed in CHO cells assessed as reduction in forskolin-induced cAMP accumulation by beta-galactosidase based complementation immunoassay; format: functional, cell-based
# T2 sequence (P21554 whole entry): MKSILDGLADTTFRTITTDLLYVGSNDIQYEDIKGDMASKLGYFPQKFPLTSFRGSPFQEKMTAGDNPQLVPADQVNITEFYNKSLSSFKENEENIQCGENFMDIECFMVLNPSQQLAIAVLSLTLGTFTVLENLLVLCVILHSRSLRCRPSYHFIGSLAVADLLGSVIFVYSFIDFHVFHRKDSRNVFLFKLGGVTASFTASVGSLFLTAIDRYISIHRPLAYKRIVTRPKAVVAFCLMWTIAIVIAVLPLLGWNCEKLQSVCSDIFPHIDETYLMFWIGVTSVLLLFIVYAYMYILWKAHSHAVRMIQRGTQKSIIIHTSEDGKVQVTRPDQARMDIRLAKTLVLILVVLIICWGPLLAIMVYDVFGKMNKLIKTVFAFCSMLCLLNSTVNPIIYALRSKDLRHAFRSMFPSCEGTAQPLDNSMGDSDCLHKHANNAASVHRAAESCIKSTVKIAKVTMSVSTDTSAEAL
# In short: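 CHO-K1 cells expressing hCB1R, 15,000 per well, incubated overnight at 37 °C, 5% CO2, then given anti-cAMP antibody. Compounds were added with 20 μM forskolin (final DMSO 0.2%) for 30 min at 37 °C. Lysis/substrate step 1 h and EA detection 3 h, both at rt in the dark, then luminescence read.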
# [7] = biological target: T2, Cannabinoid receptor 1; assay: Displacement of [3H]CP55940 from human CB1R expressed in CHO cells; format: cell-based
# In short: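 Membranes from CHO cells expressing hCB1R incubated with test compound and [3H]CP 55,940 (0.5 nM) for 2 h at 37 °C. Non-specific binding defined with 10 μM WIN-55212. Bound radioligand measured by scintillation counting. Ki from Cheng–Prusoff using radioligand Kd; run in duplicate.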
# [8] = Aqueous kinetic solubility of the compound at pH 7 at 37 degC by turbidimetric assay; format: physicochemical; details: read-out: Kinetic_solubility
# In short: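 Turbidimetric method: DMSO dilutions added to phosphate-buffered saline pH 7.4 at final 1, 3, 10, 30, 100 μM (1% DMSO), 7 replicates per concentration. Incubated 2 h at 37 °C, then absorbance read at 620 nm. Value is the mid-point of the precipitation range between upper and lower solubility limits.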
smiles,measurement,setting,value
C=CCn1c(SCCCC)nc2sc3c(c2c1=O)CC(C)(C)OC3,Activity,[1],36.7%
same,Activity,[2],76.3%
Cc1ccccc1-c1cccc2[nH]c3nc(SCc4ccccc4C#N)nnc3c12,EC50,[3],4300 nM
CSc1nnc2c(n1)[nH]c1ccccc12,EC50,[3],> 3000 nM
N#Cc1ccccc1CSc1nnc2c(n1)[nH]c1ccc(Br)cc12,EC50,[3],> 3000 nM
N#Cc1ccccc1CSc1nnc2c3ccccc3n(CC3CC3)c2n1,EC50,[3],144 nM
same,t1/2,[4],< 5 min
N#Cc1ccccc1CSc1nnc2c(n1)[nH]c1cc(Br)ccc12,EC50,[3],> 3000 nM
CCOC(=O)c1ccccc1CSc1nnc2c(n1)[nH]c1ccccc12,EC50,[3],> 3000 nM
Clc1ccccc1CSc1nnc2c(n1)[nH]c1ccccc12,EC50,[3],> 3000 nM
N#Cc1ccccc1CSc1nnc2c(n1)[nH]c1cccc(Br)c12,EC50,[3],39 nM
same,Ki,[5],22.5 nM
same,t1/2,[4],5 min
same,EC50,[6],20000 nM
same,Ki,[7],3200 nM
O=[N+]([O-])c1ccccc1CSc1nnc2c(n1)[nH]c1cccc(Br)c12,EC50,[3],37 nM
N#Cc1ccccc1CSc1nnc2c3ccccc3n(CC3CCCCC3)c2n1,EC50,[3],270 nM
same,t1/2,[4],< 5 min
N#Cc1ccccc1CSc1nnc2c3ccccc3n(Cc3ccccc3)c2n1,EC50,[3],214 nM
same,Ki,[5],11 nM
same,t1/2,[4],< 5 min
same,EC50,[6],1550 nM
same,Ki,[7],61 nM
N#Cc1ccccc1CSc1nnc2c3ccccc3n(C(=O)c3ccc(F)cc3)c2n1,EC50,[3],57 nM
CCCCCSc1nnc2c(n1)[nH]c1ccccc12,Activity,[1],73.1%
same,Activity,[2],86.2%
N#Cc1ccccc1CSc1nnc2c3ccccc3n(S(=O)(=O)c3ccccc3[N+](=O)[O-])c2n1,EC50,[3],> 3000 nM
Fc1ccc(CSc2nnc3c(n2)[nH]c2ccccc23)cc1,EC50,[3],> 3000 nM
FC(F)(F)c1ccccc1CSc1nnc2c(n1)[nH]c1ccccc12,EC50,[3],> 3000 nM
CCCCCCSC1=C(C#N)C(c2ccc(F)cc2)NC(=O)N1 (stereo not drawn),Activity,[1],114%
same,Activity,[2],121%
N#Cc1ccccc1CSc1nnc2c3ccccc3n(C(=O)c3ccccc3)c2n1,EC50,[3],113 nM
same,Ki,[5],300 nM
same,solubility kinetic,[8],2 µM
same,Ki,[7],> 10000 nM
CCCCSc1nnc(-c2ccccc2N)c(O)n1,Activity,[1],61.6%
same,Activity,[2],93.5%
O=C(O)c1ccccc1CSc1nnc2c(n1)[nH]c1ccccc12,EC50,[3],2180 nM
CCCCSc1nnc2c(n1)OC(CC)Nc1ccccc1-2 (stereo not drawn),Activity,[1],44.3%
same,Activity,[2],47.8%
Fc1ccccc1CSc1nnc2c(n1)[nH]c1ccccc12,EC50,[3],> 3000 nM
CCCCCCSc1nnc2c(n1)[nH]c1ccccc12,Activity,[1],76%
same,Activity,[2],102%
CCCCCCSC1=C(C#N)C(c2cccc([N+](=O)[O-])c2)NC(=O)N1 (stereo not drawn),Activity,[1],39.9%
same,Activity,[2],63.2%
c1ccc2c(c1)[nH]c1nc(SCC3CCCCC3)nnc12,EC50,[3],> 3000 nM
COc1ccc(C(=O)n2c3ccccc3c3nnc(SCc4ccccc4C#N)nc32)cc1OC,EC50,[3],160 nM
N#Cc1ccccc1C[S+]([O-])c1nnc2c(n1)[nH]c1ccccc12 (stereo not drawn),EC50,[3],3550 nM
N#Cc1ccccc1CSc1nnc2c(n1)[nH]c1cccc(-c3ccsc3)c12,EC50,[3],1760 nM
N#Cc1ccccc1CSc1nnc2c3ccccc3n(C(=O)c3ccc(OC(F)(F)F)cc3)c2n1,EC50,[3],73 nM
same,Ki,[5],380 nM
same,Ki,[7],> 60000 nM
CC(C)CCSc1nc(N)c2c3c(sc2n1)COC(C)(C)C3,Activity,[1],85.3%
same,Activity,[2],76.7%
N#Cc1ccccc1CSc1nnc2c3ccccc3n(C(=O)c3ccno3)c2n1,EC50,[3],19 nM
same,Ki,[5],450 nM
same,solubility kinetic,[8],6.5 µM
same,Ki,[7],> 60000 nM
O=C(c1ccccc1)n1c2ccccc2c2nnc(SCc3ccccc3[N+](=O)[O-])nc21,EC50,[3],75 nM
same,Ki,[5],235 nM
same,Ki,[7],> 60000 nM
CCCCCSc1nnc2c3ccccc3n(C)c2n1,Activity,[1],110%
same,Activity,[2],129%
COC(=O)CCCC(=O)n1c2ccccc2c2nnc(SCc3ccccc3C#N)nc21,EC50,[3],42 nM
same,solubility kinetic,[8],3.75 µM
O=[N+]([O-])c1ccccc1CSc1nnc2c(n1)[nH]c1ccccc12,EC50,[3],33 nM
same,Ki,[5],155 nM
same,t1/2,[4],43 min
same,EC50,[6],> 30000 nM
same,Ki,[7],> 60000 nM
N#Cc1ccccc1CSc1nnc2c(n1)[nH]c1ccccc12,EC50,[3],112 nM
same,Ki,[5],355 nM
same,t1/2,[4],46 min
same,EC50,[6],> 30000 nM
same,solubility kinetic,[8],3.75 µM
same,Ki,[7],> 60000 nM
N#Cc1ccccc1CSc1nnc2c3ccccc3n(C(=O)c3ccc(F)cc3C(F)(F)F)c2n1,EC50,[3],> 3000 nM
N#Cc1cccc(CSc2nnc3c(n2)[nH]c2ccccc23)c1,EC50,[3],6450 nM
same,EC50,[6],> 30000 nM
N#Cc1ccccc1CSc1nnc2c3ccccc3n(C(=O)C3CCCCC3)c2n1,EC50,[3],32 nM
same,Ki,[5],30 nM
same,Ki,[7],> 60000 nM
FC(F)(F)Oc1ccccc1CSc1nnc2c(n1)[nH]c1ccccc12,EC50,[3],> 3000 nM
N#Cc1ccccc1CSc1nnc2c3ccccc3n(S(=O)(=O)c3ccccc3)c2n1,EC50,[3],76 nM
same,t1/2,[4],< 5 min
CCCCCCSC1=C(C#N)C(c2ccc(Cl)cc2)NC(=O)N1 (stereo not drawn),Activity,[1],138%
same,Activity,[2],108%
N#Cc1ccccc1CSc1nnc2c3ccccc3n(C(=O)C3CCCC3)c2n1,EC50,[3],49 nM
same,Ki,[5],320 nM
same,Ki,[7],> 60000 nM
N#Cc1ccccc1CSc1nnc2c3ccccc3n(C(=O)N3CCOCC3)c2n1,EC50,[3],92 nM
same,solubility kinetic,[8],10.5 µM
N#Cc1ccccc1CSc1nnc2c3ccccc3n(C(=O)OCc3ccccc3)c2n1,EC50,[3],> 3000 nM
CCCCn1c2ccccc2c2nnc(SCc3ccccc3C#N)nc21,EC50,[3],106 nM
same,t1/2,[4],< 5 min
CCCCCCSC1=C(C#N)C(c2cccc(Cl)c2)NC(=O)N1 (stereo not drawn),Activity,[1],117%
same,Activity,[2],105%
N#Cc1ccccc1CSc1nnc2c3ccccc3n(C(=O)C3CC3)c2n1,EC50,[3],181 nM
same,t1/2,[4],< 5 min
N#Cc1ccccc1CSc1nnc2c(n1)[nH]c1c(Br)cccc12,EC50,[3],> 3000 nM
CCC1(C)Cc2c(sc3nc(SCCC(C)C)nc(N)c23)CO1 (stereo not drawn),Activity,[1],98.4%
same,Activity,[2],111%
Cc1ccc(S(=O)(=O)n2c3ccccc3c3nnc(SCc4ccccc4C#N)nc32)cc1,EC50,[3],> 3000 nM
COC(=O)CCC(=O)n1c2ccccc2c2nnc(SCc3ccccc3C#N)nc21,EC50,[3],48 nM
same,Ki,[5],360 nM
same,solubility kinetic,[8],3.75 µM
same,Ki,[7],> 60000 nM
CCCCCCSC1=C(C#N)C(c2ccccc2Cl)NC(=O)N1 (stereo not drawn),Activity,[1],119%
same,Activity,[2],98.2%
N#Cc1ccccc1CSc1nnc2c3ccccc3n(C(=O)c3ccco3)c2n1,EC50,[3],46 nM
same,Ki,[5],490 nM
same,Ki,[7],> 10000 nM
O=[N+]([O-])c1ccc(CSc2nnc3c(n2)[nH]c2ccccc23)cc1,EC50,[3],617 nM
CCn1c2ccccc2c2nnc(SCc3ccccc3C#N)nc21,EC50,[3],674 nM
CCCCSc1nnc2c(n1)[nH]c1ccccc12,EC50,[3],296 nM
same,Activity,[1],57.2%
same,solubility kinetic,[8],2 µM
same,Activity,[2],52.1%
CC(=O)n1c2ccccc2c2nnc(SCc3ccccc3C#N)nc21,EC50,[3],> 3000 nM
CCCCCCCC1C(=O)NC(=S)N(c2ccccc2)C1=O (stereo not drawn),Activity,[1],98.1%
same,Activity,[2],111%
Clc1ccc(CSc2nnc3c(n2)[nH]c2ccccc23)cc1,EC50,[3],> 3000 nM
Cc1ccc(-c2cccc3[nH]c4nc(SCc5ccccc5C#N)nnc4c23)cc1,EC50,[3],> 3000 nM
Fc1ccccc1CSc1nnc2c3ccccc3n(Cc3ccccc3)c2n1,EC50,[3],850 nM
same,Ki,[5],215 nM
same,Ki,[7],275 nM
N#Cc1ccccc1CSc1nnc2c3ccccc3n(C(=O)c3cccc(C(F)(F)F)c3)c2n1,EC50,[3],27 nM
Fc1cccc(F)c1CSc1nnc2c(n1)[nH]c1ccccc12,EC50,[3],> 3000 nM
Clc1cccc(CSc2nnc3c(n2)[nH]c2ccccc23)c1,EC50,[3],> 3000 nM
N#Cc1ccccc1CSc1nnc2c(n1)[nH]c1cccc(C3CC3)c12,EC50,[3],231 nM
c1ccc(CSc2nnc3c(n2)[nH]c2ccccc23)cc1,EC50,[3],10000 nM
same,EC50,[6],> 30000 nM
CN(C)c1ccc(C(=O)n2c3ccccc3c3nnc(SCc4ccccc4C#N)nc32)cc1,EC50,[3],> 3000 nM
Cn1c2ccccc2c2nnc(SCc3ccccc3C#N)nc21,EC50,[3],> 3000 nM
N#Cc1ccccc1CSc1nnc2c3ccccc3n(Cc3ccccc3[N+](=O)[O-])c2n1,EC50,[3],53 nM
same,Ki,[5],290 nM
same,EC50,[6],> 30000 nM
same,Ki,[7],> 60000 nM
